Laboratory results: ChEMBL document CHEMBL1151472, “In vitro interactions between tacrolimus and azoles against Candida albicans determined by different methods” (2008)
≈ marks a conversion by molar mass, not a printed value.

Experiments:
Type in all cases: functional
Candida albicans [1] = experiment: Antimicrobial activity against azole-resistant Candida albicans isolate CA10 assessed as growth at 1 ug/ml cotreated with 0.031 ug/ml calcineurin signaling inhibitor tacrolimus after 48 hrs by microdilution checkerboard technique relative to control; design: scale not given: the % may be the effect or the level left
Outline: (§1)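 Checkerboard microdilution in RPMI 1640 (pH 7.0, 2% dextrose, 0.165 M MOPS). Azole dilutions run along columns and FK506 along rows, at 4× final concentration. Final inoculum 2.5 × 10^3 CFU/ml from Sabouraud-subcultured cells. Incubated 35°C for 48 h; OD read at 492 nm. Background from microorganism-free plates subtracted. Growth % = well OD / drug-free well OD. Triplicate on different days, values averaged.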

Candida albicans [2] = experiment: Antimicrobial activity against azole-resistant Candida albicans isolate CA10 assessed as growth at 0.125 ug/ml cotreated with 0.063 ug/ml calcineurin signaling inhibitor Tacrolimus after 48 hrs by microdilution checkboard technique relative to control; design: scale not given: the % may be the effect or the level left
Outline: (§2)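 Checkerboard microdilution in MOPS-buffered RPMI 1640 (pH 7.0, 2% dextrose). Final ranges: azole 0.125–128 μg/ml (FLC) or 0.008–8 μg/ml (ITR, VRC), tacrolimus 0.002–0.125 μg/ml; solvent 1% in single-drug wells. Inoculum 2.5 × 10^3 CFU/ml, 35°C, 48 h. Growth % = background-subtracted OD492 of each well / drug-free well. Triplicate on different days.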

Candida albicans [3] = experiment: Antimicrobial activity against azole-resistant Candida albicans isolate CA10 assessed as growth at 128 ug/ml co-treated with 0.063 ug/ml calcineurin signaling inhibitor tacrolimus after 48 hrs by microdilution checkboard technique relative to control; design: scale not given: the % may be the effect or the level left; outline: as §2
Candida albicans [4] = experiment: Antimicrobial activity against azole-resistant Candida albicans isolate CA10 assessed as growth at 0.25 ug/ml co-treated with 0.031 ug/ml calcineurin signaling inhibitor tacrolimus after 48 hrs by microdilution checkboard technique relative to control; design: scale not given: the % may be the effect or the level left; outline: as §1
Candida albicans [5] = experiment: Antimicrobial activity against azole-resistant Candida albicans isolate CA10 assessed as growth at 32 ug/ml co-treated with 0.031 ug/ml calcineurin signaling inhibitor tacrolimus after 48 hrs by microdilution checkboard technique relative to control; design: scale not given: the % may be the effect or the level left; outline: as §1
Candida albicans [6] = experiment: Antimicrobial activity against azole-resistant Candida albicans isolate CA10 assessed as growth at 128 ug/ml co-treated with 0.031 ug/ml calcineurin signaling inhibitor tacrolimus after 48 hrs by microdilution checkboard technique relative to control; design: scale not given: the % may be the effect or the level left; outline: as §1
Candida albicans [7] = experiment: Antimicrobial activity against azole-resistant Candida albicans isolate CA10 assessed as growth at 0.25 ug/ml cotreated with 0.016 ug/ml calcineurin signaling inhibitor Tacrolimus after 48 hrs by microdilution checkboard technique relative to control; design: scale not given: the % may be the effect or the level left; outline: as §1
Candida albicans [8] = experiment: Antimicrobial activity against azole-resistant Candida albicans isolate CA10 assessed as growth at 4 ug/ml cotreated with 0.016 ug/ml calcineurin signaling inhibitor Tacrolimus after 48 hrs by microdilution checkboard technique relative to control; design: scale not given: the % may be the effect or the level left
Outline: (§3)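 CA10 in RPMI 1640 with 2% dextrose and 0.165 M MOPS, pH 7.0. Checkerboard used twofold dilutions, with azole alone in row H and the drug-free growth control in well H1. Final inoculum was 2.5 × 10^3 CFU/ml, incubated 35°C for 48 h, with OD read at 492 nm. Growth % = background-subtracted well OD / drug-free well OD. Run in triplicate on different days.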

Candida albicans [9] = experiment: Antimicrobial activity against azole-resistant Candida albicans isolate CA10 assessed as growth at 16 ug/ml co-treated with 0.016 ug/ml calcineurin signaling inhibitor tacrolimus after 48 hrs by microdilution checkboard technique relative to control; design: scale not given: the % may be the effect or the level left; outline: as §2
Candida albicans [10] = experiment: Antimicrobial activity against azole-resistant Candida albicans isolate CA10 assessed as growth at 128 ug/ml cotreated with 0.016 ug/ml calcineurin signaling inhibitor tacrolimus after 48 hrs by microdilution checkerboard technique relative to control; design: scale not given: the % may be the effect or the level left; outline: as §2
Candida albicans [11] = experiment: Antimicrobial activity against azole-resistant Candida albicans isolate CA10 assessed as growth at 16 ug/ml co-treated with 0.002 ug/ml calcineurin signaling inhibitor tacrolimus after 48 hrs by microdilution checkboard technique relative to control; design: scale not given: the % may be the effect or the level left; outline: as §2
Candida albicans [12] = experiment: Antimicrobial activity against azole-resistant Candida albicans isolate CA10 assessed as growth at 128 ug/ml cotreated with 0.002 ug/ml calcineurin signaling inhibitor Tacrolimus after 48 hrs by microdilution checkboard technique relative to control; design: scale not given: the % may be the effect or the level left; outline: as §2
Candida albicans [13] = experiment: Antimicrobial activity against azole-resistant Candida albicans isolate CA10 assessed as growth at 32 ug/ml co-treated with 0.008 ug/ml calcineurin signaling inhibitor tacrolimus after 48 hrs by microdilution checkboard technique relative to control; design: scale not given: the % may be the effect or the level left; outline: as §3
Candida albicans [14] = experiment: Antimicrobial activity against azole-resistant Candida albicans isolate CA10 assessed as growth at 8 ug/ml co-treated with 0.004 ug/ml calcineurin signaling inhibitor tacrolimus after 48 hrs by microdilution checkboard technique relative to control; design: scale not given: the % may be the effect or the level left; outline: as §3
Candida albicans [15] = experiment: Antimicrobial activity against azole-resistant Candida albicans isolate CA10 assessed as growth at 0.5 ug/ml after 48 hrs by microdilution checkerboard technique relative to control; outline: as §2
Candida albicans [16] = experiment: Antimicrobial activity against azole-resistant Candida albicans isolate CA10 assessed as growth at 2 ug/ml after 48 hrs by microdilution checkerboard technique relative to control; outline: as §2
Candida albicans [17] = experiment: Antimicrobial activity against azole-resistant Candida albicans isolate CA10 assessed as growth at 4 ug/ml after 48 hrs by microdilution checkerboard technique relative to control; outline: as §3
Candida albicans [18] = experiment: Antimicrobial activity against azole-resistant Candida albicans isolate CA10 assessed as growth at 64 ug/ml after 48 hrs by microdilution checkerboard technique relative to control; outline: as §3
Candida albicans [19] = experiment: Antimicrobial activity against azole-susceptible Candida albicans isolate CA8 after 48 hrs by broth microdilution method; conditions: isolate CA8, 48 h
Outline: (§4)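 CLSI M27-A2 broth microdilution was run in RPMI 1640 (pH 7.0, 2% dextrose, 0.165 M MOPS). Inoculum was 2.5 × 10^3 CFU/ml, incubated 35°C for 48 h without shaking. Plates were read visually (0–5 scale) and at OD 492 nm. MIC80 = lowest concentration giving an 80% absorbance decrease vs drug-free control. Triplicate.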

Candida albicans [20] = experiment: Antimicrobial activity against azole-susceptible Candida albicans isolate CA12 after 48 hrs by broth microdilution method; conditions: isolate CA12, 48 h; outline: as §4
Candida albicans [21] = experiment: Antimicrobial activity against azole-resistant Candida albicans isolate CA137 cotreated with calcineurin signaling inhibitor Tacrolimus after 48 hrs by microdilution checkerboard technique; conditions: isolate CA137, 48 h
Outline: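 Checkerboard microdilution in MOPS-buffered RPMI 1640 (pH 7.0, 2% dextrose) with 2.5 × 10^3 CFU/ml for 48 h at 35°C. Final FK506 was 0.002–0.125 μg/ml. Azole finals were FLC 0.125–128 μg/ml, and ITR and VRC 0.008–8 μg/ml. MIC80 is an 80% OD492 decrease vs drug-free control. Interaction was scored by FICI (synergy ≤0.5, antagonism >4) and by ΔE from triplicates.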

Candida albicans [22] = experiment: Antimicrobial activity against azole-resistant Candida albicans isolate CA10 assessed as growth at 1 ug/ml co-treated with 0.125 ug/ml calcineurin signaling inhibitor tacrolimus after 48 hrs by microdilution checkboard technique relative to control; design: scale not given: the % may be the effect or the level left; outline: as §2
Candida albicans [23] = experiment: Antimicrobial activity against azole-resistant Candida albicans isolate CA10 assessed as growth at 128 ug/ml cotreated with 0.125 ug/ml calcineurin signaling inhibitor Tacrolimus after 48 hrs by microdilution checkboard technique relative to control; design: scale not given: the % may be the effect or the level left; outline: as §2

OC(Cn1cncn1)(Cn1cncn1)c1ccc(F)cc1F [FLUCONAZOLE]
Activity (Candida albicans [1]): 17% | Activity (Candida albicans [2]): 27% | Activity (Candida albicans [3]): 5% | Activity (Candida albicans [4]): 23% | Activity (Candida albicans [5]): 16% | Activity (Candida albicans [6]): 14% | Activity (Candida albicans [7]): 23% | Activity (Candida albicans [8]): 18% | Activity (Candida albicans [9]): 19% | Activity (Candida albicans [10]): 18% | Activity (Candida albicans [11]): 35% | Activity (Candida albicans [12]): 44% | Activity (Candida albicans [13]): 25% | Activity (Candida albicans [14]): 34% | Activity (Candida albicans [15]): 53% | Activity (Candida albicans [16]): 54% | Activity (Candida albicans [17]): 53% | Activity (Candida albicans [18]): 48% | MIC (Candida albicans [19]): 0.25 µg/mL (≈ 0.816 µM) | MIC (Candida albicans [20]): 4 µg/mL (≈ 13.1 µM) | MIC (Candida albicans [21]): 0.5 µg/mL | Activity (Candida albicans [22]): 3% | Activity (Candida albicans [23]): 0%
